# Laboratory results from ChEMBL document CHEMBL3580554, “Design, synthesis, and anticonvulsant activity of new hybrid compounds derived from 2-(2,5-dioxopyrrolidin-1-yl)propanamides and 2-(2,5-dioxopyrrolidin-1-yl)butanamides” (J Med Chem, 2015).
# Legend:
# [1] = tested on: Mus musculus; assay: Anticonvulsant activity in Swiss mouse assessed as protection against seizures at 100 mg/kg, ip dosed 0.25 hrs before initiation of maximal electroconvulsions by maximal electroshock test; assay type: functional
# Method in brief: (§1)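 Mice were dosed i.p. at a fixed 300 or 100 mg/kg (6 Hz: 100 mg/kg only). Protection was then scored against MES, sc PTZ or 6 Hz seizures at pretreatment times of 0.25, 0.5, 1 and 2 h. Groups were four mice, scored as number protected / number tested. This also gives the time course and time of peak effect.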
# [2] = species on record: Rattus norvegicus; assay: Inhibition of [3H]BTX binding to sodium channel site 2 in rat cerebral cortex synaptosomes at 500 uM incubated for 60 mins by scintillation counting based radioligand displacement assay; assay type: subcellular
# Method in brief: (§2)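 Synaptoneurosomal preparations from rat cerebral cortex were used. The read-out was inhibition of specific [3H]BTX binding to the voltage-sensitive sodium channel (site 2), expressed as % inhibition of control specific binding. Compounds were tested at 1, 10, 100 and 500 μM. Inhibition above 50% was taken as significant.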
# [3] = tested on: Mus musculus; assay: Anticonvulsant activity in Swiss mouse assessed as protection against seizures at 100 mg/kg, ip dosed 0.5 hrs before pentylenetetrazole challenge by subcutaneous pentylenetetrazole seizure test; assay type: functional; method in brief: as §1
# [4] = tested on: Mus musculus; assay: Anticonvulsant activity in Swiss mouse model of 6 Hz psychomotor seizure mode assessed as protection against seizures at 100 mg/kg, ip dosed 2 hrs before 6 Hz electrical stimulation by 6 Hz test; assay type: functional; method in brief: as §1
# [5] = tested on: Mus musculus; assay: Anticonvulsant activity in Swiss mouse assessed as protection against seizures at 100 mg/kg, ip dosed 1 hr before initiation of maximal electroconvulsions by maximal electroshock test; assay type: functional; method in brief: as §1
# [6] = tested on: Mus musculus; assay: Protective index, ratio of neurotoxic TD50 in Swiss mouse by Chimney test to anticonvulsant ED50 in Swiss mouse measured at 0.5 hrs of time to peak effect by subcutaneous pentylenetetrazole seizure test; assay type: functional
# Method in brief: (§3)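 Protective index was calculated as TD50 (chimney test, mouse, i.p.) divided by ED50 from the matching MES, sc PTZ or 6 Hz test, both taken at the time of peak effect.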
# [7] = tested on: Liver microsome; assay: Drug metabolism in human liver microsomes assessed as metabolite M2 formation at 50 uM in presence of NADPH regeneration system pre-incubated at 37 degC for 5 min and measured 2 hrs after post NADPH system addition by UPLC and LC-MS/MS method; assay type: ADME
# Method in brief: (§4)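 The compound was incubated 2 h with human liver microsomes. Metabolites were detected by full-scan chromatogram and identified by LC/MS from their [M+H]+ molecular masses.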
# [8] = tested on: Mus musculus; assay: Anticonvulsant activity in Swiss mouse assessed as protection against seizures at 300 mg/kg, ip dosed 0.25 hrs before initiation of maximal electroconvulsions by maximal electroshock test; assay type: functional; method in brief: as §1
# [9] = tested on: Mus musculus; assay: Anticonvulsant activity in Swiss mouse model of 6 Hz psychomotor seizure mode assessed as protection against seizures at 100 mg/kg, ip dosed 0.25 hrs before 6 Hz electrical stimulation by 6 Hz test; assay type: functional; method in brief: as §1
# [10] = species on record: Rattus norvegicus; assay: Inhibition of [3H]BTX binding to sodium channel site 2 in rat cerebral cortex synaptosomes at 1 uM incubated for 60 mins by scintillation counting based radioligand displacement assay; assay type: subcellular; method in brief: as §2
# [11] = species on record: Mus musculus; assay: Protective index, ratio of neurotoxic TD50 in Swiss mouse by Chimney test to anticonvulsant ED50 in Swiss mouse measured at 0.5 hrs of time to peak effect by 6 Hz test by 6 Hz psychomotor seizure test; assay type: functional; method in brief: as §3
# [12] = species on record: Rattus norvegicus; assay: Inhibition of [3H]BTX binding to sodium channel site 2 in rat cerebral cortex synaptosomes at 100 uM incubated for 60 mins by scintillation counting based radioligand displacement assay; assay type: subcellular; method in brief: as §2
# [13] = tested on: Mus musculus; assay: Anticonvulsant activity in Swiss mouse model of 6 Hz psychomotor seizure mode assessed as protection against seizures at 100 mg/kg, ip dosed 0.5 hrs before 6 Hz electrical stimulation by 6 Hz test; assay type: functional; method in brief: as §1
# [14] = tested on: Mus musculus; assay: Anticonvulsant activity in Swiss mouse assessed as protection against seizures at 300 mg/kg, ip dosed 1 hr before initiation of maximal electroconvulsions by maximal electroshock test; assay type: functional; method in brief: as §1
# [15] = Toxicity in ip dosed Swiss mouse assessed as induction of motor performance impairment measured within 60 seconds measured at 0.5 hrs of time to peak effect by Chimney test; assay type: organism-based; settings: in vivo
# Method in brief: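 Neurotoxicity was measured i.p. in mice by the chimney test for motor impairment. It was given as the median neurotoxic dose (TD50, mg/kg) at the time of peak effect.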
# [16] = tested on: Mus musculus; assay: Anticonvulsant activity in Swiss mouse model of 6 Hz psychomotor seizure mode assessed as protection against seizures at 100 mg/kg, ip dosed 1 hr before 6 Hz electrical stimulation by 6 Hz test; assay type: functional; method in brief: as §1
# [17] = tested on: Mus musculus; assay: Anticonvulsant activity in ip dosed Swiss mouse assessed as protection against seizures measured at 1 hr of time to peak effect by subcutaneous pentylenetetrazole seizure test; assay type: functional
# [18] = species on record: Mus musculus; assay: Protective index, ratio of neurotoxic TD50 in Swiss mouse by Chimney test to anticonvulsant ED50 in Swiss mouse measured at 1 hr of time to peak effect by maximal electroshock test; method in brief: as §3
# [19] = tested on: Liver microsome; assay: Drug metabolism in human liver microsomes assessed as metabolite M1 formation at 50 uM in presence of NADPH regeneration system pre-incubated at 37 degC for 5 min and measured 2 hrs after post NADPH system addition by UPLC and LC-MS/MS method; assay type: ADME; method in brief: as §4
structure (smiles),measurement,setting,value
CC(C(=O)N1CCN(c2cccc(C(F)(F)F)c2)CC1)N1C(=O)CCC1=O (racemic),Activity,[1],50%
same,inhibition,[2],62.3%
same,Activity,[3],100%
same,Activity,[4],100%
same,Activity,[5],50%
same,Ratio TD50/ED50,[6],>25.04
same,Drug metabolism,[7],metabolite_detected
same,Activity,[8],75%
same,Activity,[9],75%
same,inhibition,[10],3.5%
same,Ratio TD50/ED50,[11],>71.43
same,inhibition,[12],37.4%
same,Activity,[13],100%
same,Activity,[14],100%
same,TD50 at 0.5 h,[15],> 1500 mg/kg
same,Activity,[16],100%
same,ED50,[17],88.7 mg/kg
same,Ratio TD50/ED50,[18],9.68
same,Drug metabolism,[19],metabolite_detected
